Assay results from ChEMBL document CHEMBL4152350, “A new multifunctional hydroxytyrosol-clofibrate with hypolipidemic, antioxidant, and hepatoprotective effects” (Bioorg Med Chem Lett, 2018).
Calls of active or inactive are those of the source. The calls are words filed in the database; no cut-off is given here.

How the values were obtained:
Mus musculus [1] = assay: Toxicity in ICR mouse assessed as body weight at 240 umol/kg/day administered po for 2 months (reference value: 36.8 +/- 0.70 g); format: organism-based; details: in vivo
Mus musculus [2] = assay: Hepatoprotective activity in ICR mouse assessed as liver weight at 240 umol/kg/day administered po for 2 months (reference value: 1.49 +/- 0.42 g); format: functional
Mus musculus [3] = assay: Antioxidant activity in ICR mouse assessed as hepatic GSSG levels at 240 umol/kg/day administered po for 2 months (reference value: 2.91 +/- 0.31 microM); format: functional
Outline: (§1)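 Male ICR mice (20.0 ± 2.0 g) received 240 µmol/kg/day; normal controls got an equal volume of vehicle. Commercial kits measured serum SOD, CAT and MDA and hepatic GSH and GSSG, with the GSH/GSSG ratio calculated. Groups were compared with normal and CF groups.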

Mus musculus [4] = assay: Hepatoprotective activity in ICR mouse assessed as serum ALT levels at 240 umol/kg/day administered po for 2 months (reference value: 36.25 +/- 1.08 U/L); format: functional
Mus musculus [5] = assay: Hypolipidemic activity in Triton WR 1339-induced acute hyperlipidemic ICR mouse model assessed as decrease in plasma triglyceride levels at 240 umol/kg, ig for one week followed by Triton WR 1339 challenge on day 6 measured after 24 hrs; format: functional; parameters: scale not given: the % may be the effect or the level left
Outline: (§2)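 Acute hyperlipidemia was induced with Triton WR 1339 in mice given 240 µmol/kg intragastrically for 7 days. Plasma TG and TC are expressed as percent reduction, and plasma MDA in nmol/mL. Data are mean ± SEM, n=8, compared against the blank and model groups.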

Mus musculus [6] = assay: Antioxidant activity in ICR mouse assessed as serum SOD levels at 240 umol/kg/day administered po for 2 months (reference value: 337.64 +/- 4.82 U/ml); format: functional; outline: as §1
Mus musculus [7] = assay: Hepatoprotective activity in ICR mouse assessed as liver coefficient at 240 umol/kg/day administered po for 2 months (reference value: 40.50 +/- 0.71 mg/g); format: functional
Mus musculus [8] = assay: Hepatoprotective activity in ICR mouse assessed as hepatocyte hyperplasia at 240 umol/kg/day administered po for 2 months by histopathological analysis; format: functional, organism-based
Outline: (§3)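 Liver slices from male ICR mice (20.0 ± 2.0 g) were examined histopathologically after 240 µmol/kg/day dosing; normal controls received the same volume of vehicle.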

Mus musculus [9] = assay: Hepatoprotective activity in ICR mouse assessed as hypertrophy at 240 umol/kg/day administered po for 2 months by histopathological analysis; format: functional, organism-based; outline: as §3
Mus musculus [10] = assay: Hypolipidemic activity in Triton WR 1339-induced acute hyperlipidemic ICR mouse model assessed as decrease in total cholesterol levels in plasma at 240 umol/kg, ig for one week followed by Triton WR 1339 challenge on day 6 measured after 24 hrs; format: functional; parameters: scale not given: the % may be the effect or the level left; outline: as §2
Mus musculus [11] = assay: Hypolipidemic activity in Triton WR 1339-induced acute hyperlipidemic ICR mouse model assessed as decrease in malonaldehyde levels in plasma at 240 umol/kg, ig for one week followed by Triton WR 1339 challenge on day 6 measured after 24 hrs; format: functional; parameters: scale not given: the % may be the effect or the level left; outline: as §2
Mus musculus [12] = assay: Antioxidant activity in ICR mouse assessed as serum MDA levels at 240 umol/kg/day administered po for 2 months (reference value: 6 +/- 0.20 microM); format: functional; outline: as §1
Mus musculus [13] = assay: Antioxidant activity in ICR mouse assessed as hepatic GSH to GSSG ratio at 240 umol/kg/day administered po for 2 months (reference value: 16.4 +/- 2.34); format: functional; outline: as §1
Mus musculus [14] = assay: Antioxidant activity in ICR mouse assessed as serum CAT levels at 240 umol/kg/day administered po for 2 months (reference value: 2.83 +/- 0.22 U/ml); format: functional; outline: as §1
[15] = Antioxidant activity assessed as hydroxyl radical scavenging activity after 60 mins; format: functional
Mus musculus [16] = assay: Hepatoprotective activity in ICR mouse assessed as midzonal mitosis at 240 umol/kg/day administered po for 2 months by histopathological analysis; format: functional, organism-based; outline: as §3
Mus musculus [17] = assay: Hepatoprotective activity in ICR mouse assessed as centrilobular hypertrophy at 240 umol/kg/day administered po for 2 months by histopathological analysis; format: functional, organism-based; outline: as §3
Mus musculus [18] = assay: Antioxidant activity in ICR mouse assessed as hepatic GSH levels at 240 umol/kg/day administered po for 2 months (reference value: 43.38 +/- 4.59 microM); format: functional; outline: as §1
[19] = Antioxidant activity assessed as DPPH radical scavenging activity after 30 mins; format: functional
Mus musculus [20] = assay: Hepatoprotective activity in ICR mouse assessed as serum AST levels at 240 umol/kg/day administered po for 2 months (reference value: 107.25 +/- 2.77 U/L); format: functional
Mus musculus [21] = assay: Hepatoprotective activity in ICR mouse assessed as serum TBIL levels at 240 umol/kg/day administered po for 2 months (reference value: 0.63 +/- 0.09 microM); format: functional
Mus musculus [22] = assay: Hepatoprotective activity in ICR mouse assessed as serum APK levels per 100 ml at 240 umol/kg/day administered po for 2 months (reference value: 20.02 +/- 0.61 U); format: functional

CC(C)(Oc1ccc(Cl)cc1)C(=O)OCCc1ccc(O)c(O)c1
Activity (Mus musculus [1]): 33.4 g
Activity (Mus musculus [2]): 1.48 g
Activity (Mus musculus [3]): 4.85 µM
Activity (Mus musculus [4]): 39.75 U/L
Activity (Mus musculus [5]): 30%
Activity (Mus musculus [6]): 275.2 U/ml
Activity (Mus musculus [7]): 44.17 mg/g
Activity (Mus musculus [8]): Active
Activity (Mus musculus [9]): Active
Activity (Mus musculus [10]): 33%
Activity (Mus musculus [11]): 29%
Activity (Mus musculus [12]): 6.44 µM
Ratio (Mus musculus [13]): 4.1
Activity (Mus musculus [14]): 2.04 U/ml
Activity [15]: Active
Activity (Mus musculus [16]): Active
Activity (Mus musculus [17]): Active
Activity (Mus musculus [18]): 22.87 µM
Activity [19]: Active
Activity (Mus musculus [20]): 121.37 U/L
Activity (Mus musculus [21]): 0.95 µM
Activity (Mus musculus [22]): 17.57 U

CCOC(=O)C(C)(C)Oc1ccc(Cl)cc1 [CLOFIBRATE]
Activity (Mus musculus [1]): 33.8 g
Activity (Mus musculus [2]): 1.77 g
Activity (Mus musculus [3]): 6.24 µM
Activity (Mus musculus [4]): 63.13 U/L
Activity (Mus musculus [5]): 24%
Activity (Mus musculus [6]): 228.32 U/ml
Activity (Mus musculus [7]): 52.12 mg/g
Activity (Mus musculus [8]): inactive
Activity (Mus musculus [9]): inactive
Activity (Mus musculus [10]): 23%
Activity (Mus musculus [11]): 14%
Activity (Mus musculus [12]): 7.79 µM
Ratio (Mus musculus [13]): 2.1
Activity (Mus musculus [14]): 3.86 U/ml
Activity [15]: inactive
Activity (Mus musculus [16]): inactive
Activity (Mus musculus [17]): inactive
Activity (Mus musculus [18]): 11.6 µM
Activity [19]: inactive
Activity (Mus musculus [20]): 157.5 U/L
Activity (Mus musculus [21]): 13.09 µM
Activity (Mus musculus [22]): 28.64 U
